Data taken from PMC2532710 (Nucleic Acids Research, 2008).
“And” between values parts separate entries of the source, which are not always exact repeats. Equal values may be shown once.

How the values were obtained:
[1] = tested on: HJ substrate; test: 2-AP fluorescence quenching, HJ substrate; assay type: binding
Summary of the method: (§1)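 Substrates were annealed from oligos (boiled 5 min, slow-cooled), gel-purified on native 12% PAGE and quantified spectrophotometrically. After ≥10 min equilibration, emission was read at 330–430 nm (excitation 315 nm). Adenine-substituted spectra were subtracted, and fold decrease at 370 nm was taken versus no peptide.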

[2] = tested on: Holliday junction; test: 2-AP titration Kd, Holliday junction; assay type: binding; details: Kd ratio, n = 1
Summary of the method: (§2)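 Each substrate carried 2-AP at strand 4, position 2 and was used at 0.1 μM in 20 mM Tris-HCl pH 7.8, 25 mM NaCl, 1 mM EDTA, 1.6% DMSO at 24°C. Peptide dimer added in 2-fold steps from 0.003125 μM, 3 min each. Excitation 315 nm, emission 330–430 nm. Adenine background subtracted, 365–375 nm averaged. Fc fitted by least squares to pooled 2–3 dilution series. Value given as Kd relative to HJ Kd.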

[3] = tested on: Complete fork; test: 2-AP titration Kd, complete fork; assay type: binding; details: Kd ratio, n = 1
Summary of the method: as §2

[4] = tested on: 1AP1 oligonucleotide alone (ssDNA); test: 2-AP fluorescence quenching, single oligonucleotide; assay type: binding
[5] = tested on: RecG/HJ complex; test: displacement of RecG from HJ DNA; assay type: binding, Escherichia coli; details: 0.1 μM (WRWYCR)2
[6] = tested on: replication fork substrates; details: ref K. Kepple, Ph.D. Thesis, 2006; cited from earlier work
[7] = tested on: RecG binding to HJ substrate; details: cited from earlier work
[8] = tested on: RuvABC complex; details: cited from earlier work
[9] = tested on: Lagging strand fork; test: 2-AP titration Kd, lagging strand fork; assay type: binding; details: Kd ratio, n = 1
Summary of the method: as §2

[10] = tested on: RecG binding to HJ substrate; test: RecG/; set-up: species or system Escherichia coli
[11] = tested on: RecG helicase; details: cited from earlier work
[12] = tested on: flayed duplex molecule; test: 2-AP fluorescence quenching, flayed duplex; assay type: binding
Summary of the method: as §1

(WRWYCR)2 (disulfide)
fold decrease in 2-AP fluorescence at 370 nm ([1]; HJ-1AP1 (central base), 1.6 μM dimer, 8:1): 1.8 fold | fold decrease in 2-AP fluorescence at 370 nm ([1]; HJ-3AP1 (central base), 0.2 μM dimer, 1:1): 1.3 fold | fold decrease in 2-AP fluorescence at 370 nm ([1]; HJ-3AP1 (central base), 0.8 μM dimer, 4:1): 2.0 fold | fold decrease in 2-AP fluorescence at 370 nm ([1]; HJ-3AP1 (central base), 1.6 μM dimer, 8:1): 2.2 fold | fold decrease in 2-AP fluorescence at 370 nm ([1]; HJ-3AP2, 0.2 μM dimer, 1:1): 1.0 fold | fold decrease in 2-AP fluorescence at 370 nm ([1]; HJ-4AP1 (central base), 0.2 μM dimer, 1:1): 1.2 fold | fold decrease in 2-AP fluorescence at 370 nm ([1]; HJ-4AP1 (central base), 0.8 μM dimer, 4:1): 1.9 fold | fold decrease in 2-AP fluorescence at 370 nm ([1]; HJ-4AP1 (central base), 1.6 μM dimer, 8:1): 1.8 fold | fold decrease in 2-AP fluorescence at 370 nm ([1]; HJ-4AP2 (central base), 0.05 μM dimer, 0.25:1): 1.0 fold | fold decrease in 2-AP fluorescence at 370 nm ([1]; HJ-4AP2 (central base), 0.2 μM dimer, 1:1): 1.2 fold | fold decrease in 2-AP fluorescence at 370 nm ([1]; HJ-4AP2 (central base), 0.8 μM dimer, 4:1): 2 fold and 2.0 fold | fold decrease in 2-AP fluorescence at 370 nm ([1]; HJ-4AP2 (central base), 1.6 μM dimer, 8:1): 2.2 fold | fold decrease in 2-AP fluorescence at 370 nm ([1]; HJ-4AP3, 0.05 μM dimer, 0.25:1): 1.0 fold | fold decrease in 2-AP fluorescence at 370 nm ([1]; HJ-4AP3, 0.2 μM dimer, 1:1): 1.2 fold | fold decrease in 2-AP fluorescence at 370 nm ([1]; HJ-4AP4, 0.05 μM dimer, 0.25:1): 1.0 fold | fold decrease in 2-AP fluorescence at 370 nm ([1]; HJ-4AP4, 0.2 μM dimer, 1:1): 1.0 fold | fold decrease in 2-AP fluorescence at 370 nm ([1]; HJ-4AP4, 0.8 μM dimer, 4:1): 1.2 fold | fold decrease in 2-AP fluorescence at 370 nm ([1]; HJ-4AP4, 1.6 μM dimer, 8:1): 1.2 fold | quenching of 2-AP in the center of HJ and replication forks ([1]; center of both HJ and replication forks): quench the fluorescence of 2-AP bases | quenching of central bases, preliminary set ([1]; the eighth central base, Boldt and Segall, unpublished data, preliminary): 1.6 X | Fold reduced versus HJ [2]: 1 | Fold reduced versus HJ [3]: 4.4 | 2-AP quenching ([4]; 8-fold molar excess of peptide, data not shown): no significant quenching | 2-AP quenching ([4]; 16-fold peptide excess): Quenching begins | 2-AP quenching ([4]; 32-fold excess): increases | disappearance of band with two RecG monomers per HJ [5]: takes far longer to disappear | binding to replication forks by band shift [6]: unable to detect binding | complexes formed when peptide and RecG are added together to HJ [7]: mostly peptide–HJ complexes | inhibition of HJ resolution by RuvABC [8]: inhibit | IC50 ([8]; read-out: IC50, RuvABC): ~50 nM | Fold reduced versus HJ [9]: 5.5 | mechanism of inhibition of RecG [10]: competitive mechanism | inhibition of RecG binding to HJ ([10]; 0.02 μM RecG, 0.025 μM peptide dimer, 2 nM HJ): strongly inhibited | inhibition of RecG binding to HJ ([10]; 0.02 μM RecG, 0.1 μM peptide, 2 nM HJ): almost completely inhibited | inhibition of RecG binding to HJ ([10]; 0.2 μM RecG, 0.025 μM peptide): only weak inhibition | inhibition of RecG–DNA complexes, order of addition ([10]; data not shown, Saha and Segall, unpublished data): occurs whether the peptide is added to DNA 10 min before or after RecG | inhibition of unwinding of branched DNA substrates by RecG [11]: inhibit unwinding of branched DNA substrates | inhibition of RecG by fork type ([11]; fork with only lagging vs only leading strand): inhibits RecG most on a fork substrate with only the lagging strand and least on a fork substrate with only the leading strand | fold decrease in 2-AP fluorescence at 370 nm ([12]; Flayed-1AP1 (central base), 1.6 μM dimer, 8:1): 1.3 fold | fold decrease in 2-AP fluorescence at 370 nm ([12]; Flayed-4AP1 (central base), 0.8 μM dimer, 4:1): 1.2 fold | 2-AP quenching ([12]; Flayed-4AP1, 4AP2 and 4AP3, compared with leading strand fork): even less sensitive to quenching | fold decrease in 2-AP fluorescence at 370 nm ([12]; Flayed-4AP2 (central base), 0.05 μM dimer, 0.25:1): 1.0 fold | fold decrease in 2-AP fluorescence at 370 nm ([12]; Flayed-4AP2 (central base), 0.8 μM dimer, 4:1): 1.3 fold | fold decrease in 2-AP fluorescence at 370 nm ([12]; Flayed-4AP3, 0.05 μM dimer, 0.25:1): 1.0 fold | fold decrease in 2-AP fluorescence at 370 nm ([12]; Flayed-4AP3, 0.8 μM dimer, 4:1): 1.2 fold | fold decrease in 2-AP fluorescence at 370 nm ([12]; Flayed-4AP3, 1.6 μM dimer, 8:1): 1.3 fold | fold decrease in 2-AP fluorescence at 370 nm ([12]; Flayed-4AP4, 0.05 μM dimer, 0.25:1): 1.0 fold | fold decrease in 2-AP fluorescence at 370 nm ([12]; Flayed-4AP4, 0.2 μM dimer, 1:1): 1.0 fold | fold decrease in 2-AP fluorescence at 370 nm ([12]; Flayed-4AP4, 1.6 μM dimer, 8:1): 1.2 fold | 2-AP quenching ([12]; Flayed-4AP4 and Flayed-1AP1): only weakly quenched
